Measured values as given in publication PMC11370311 (Cell reports, 2024).

Tests used:
[1] = tested on: PRMT1; test: GFP-Trap IP-MS of GFP-RMET; type: cell-based, human; conditions: HEK293T, AdOx-treated, 3 days, label-free MS
Method in brief: (§1)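 HEK293T cells were transfected with GFP-RMET; half were treated with 25uM AdOx for 3 days. Cells were lysed in mild NP-40 buffer with protease inhibitors and sonicated, and cleared lysate was captured on GFP-trap agarose 2 h at 4°C. Eluates were gel-separated and the excised bands analysed by nanoLC-MS/MS on an Orbitrap Fusion. Sequest HT searching used 10 ppm MS and 0.6 Da MS/MS tolerance, with 1% protein FDR (2 peptides) and 0.1% peptide FDR. Peptide counts per protein were reported.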

[2] = tested on: MEP50; test: GFP-Trap IP-MS of GFP-RMET; type: cell-based, human; conditions: HEK293T, AdOx-treated, 3 days, label-free MS
Method in brief: as §1

[3] = tested on: SND1; test: GFP-Trap IP-MS of GFP-RMET; type: cell-based, human; conditions: HEK293T, with vs without AdOx, 3 days, label-free MS
Method in brief: (§2)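 HEK293T cells at 80% confluence were transfected with GFP-RMET using lipofectamine 2000. Half the cells got 25uM AdOx for 3 days. Lysis was in mild buffer (10 mM Tris/Cl pH 7.5, 150 mM NaCl, 0.5 mM EDTA, 0.5% NP-40) with protease inhibitors, then sonication and clearing. GFP-trap agarose ran 2 h at 4°C, followed by washing, elution, gel and LC-MS. Peptide counts per protein were taken at 1% protein FDR, 2 peptides minimum, and 0.1% peptide FDR.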

[4] = tested on: PRMT5; test: GFP-Trap IP-MS of GFP-RMET; type: cell-based, human; conditions: HEK293T, AdOx-treated, 3 days, label-free MS
Method in brief: as §1

[5] = tested on: SMN; test: GFP-Trap IP-MS of GFP-RMET; type: cell-based, human; conditions: HEK293T, with vs without AdOx, 3 days, label-free MS
Method in brief: as §2

[6] = tested on: RIOK1; test: GFP-Trap IP-MS of GFP-RMET; type: cell-based, human; conditions: HEK293T, AdOx-treated, 3 days, label-free MS
Method in brief: as §1

[7] = tested on: interaction between GFP-SART3 and endogenous fibrillarin; test: Co-IP of GFP-SART3 with endogenous fibrillarin; type: cell-based, human; conditions: HEK293T; 3 days; 10uM EPZ015666 or 1uM MS023; IP/western blot
Method in brief: (§3)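 HEK293T cells were grown at 37°C in DMEM with 10% FBS and 1% antibiotic-antimycotic, then transfected at 80% confluence using lipofectamine 2000. They were treated with 10uM EPZ015666 (PRMT5) or 1uM MS023 (PRMT1) for 3 days. Lysates were made in mild buffer (10mM Tris pH 7.5, 150mM NaCl, 0.5mM EDTA, 0.5% NP-40, protease inhibitors). Anti-GFP on Protein A/G beads was incubated with lysate 2 h at 4°C, then SDS-PAGE, PVDF, ECL western.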

[8] = tested on: interaction between GFP-SART3 and endogenous coilin; test: Co-IP of GFP-SART3 with endogenous coilin; type: cell-based, human; conditions: HEK293T; 3 days; 10uM EPZ015666 or 1uM MS023; IP/western blot
Method in brief: as §3

[9] = tested on: interaction between SART3 and the representative spliceosomal proteins; test: Co-IP of GFP-SART3 with representative spliceosomal proteins; type: cell-based, human; conditions: HeLa, 10uM EPZ015666, 3 days, IP/western blot
Method in brief: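 HeLa SART3-KO clones were made by lentiCRISPRv2 and blasticidin 10 μg/mL, then single-cell cloned. They were restored by lentiviral GFP-SART3 (WT, Y112A or W377A) with puromycin 2 μg/mL selection. Lysates in mild NP-40 buffer were incubated with anti-GFP on Protein A/G beads, 2 h at 4°C, washed three times and boiled. Partners were detected by SDS-PAGE/PVDF western with HRP secondary and ECL on X-ray film.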

[10] = tested on: GST-SART3(HAT) (N + C); test: Biotinylated GAR peptide pull-down of GST-SART3; type: binding; conditions: 2 μg GST-tagged protein, 1h at 4°C, western blot, repeated three times
Method in brief: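 Streptavidin beads loaded with biotinylated GAR peptides (1 h, 4°C, rocking): fibrillarin unmethylated, ADMA or SDMA; coilin unmethylated, or SDMA at Arg 1–3 or 3–5. After 3 washes in mild lysis buffer (10 mM Tris/Cl pH 7.5, 0.5 mM EDTA, 0.5% NP-40), beads took 2 μg GST protein for 1 h at 4°C with rocking. Coilin pull-downs also ran in RIPA. Bound protein was eluted and read by western blot.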

`Nc1ncnc2c1ncn2C(C=O)OC(C=O)CO` (stereo not shown) [AdOx] was tested, and the “enrichment of PRMT1 with RMET” value [1] was “relatively enriched”, the “enrichment of MEP50 with RMET” value [2] was “relatively enriched” and the “enrichment of SND1 as RMET binder” value [3] was “selectively enriched as RMET binders, exclusively in cells that were not treated with AdOx”. For the same compound, the “enrichment of PRMT5 with RMET” value [4] was “relatively enriched”, the “enrichment of SMN as RMET binder” value [5] was “selectively enriched as RMET binders, exclusively in cells that were not treated with AdOx” and the “enrichment of RIOK1 with RMET” value [6] was “relatively enriched”.

For `O=C(NC[C@H](O)CN1CCc2ccccc2C1)c1cc(NC2COC2)ncn1` [EPZ015666], the “interaction between GFP-SART3 and endogenous fibrillarin” value [7] was “reduced the interaction”, the “interaction between GFP-SART3 and endogenous coilin” value [8] was “reduced the interaction” and the “interaction between SART3 and representative spliceosomal proteins” value [9] was “inhibits the interaction”.

With `CC(C)Oc1ccc(-c2c[nH]cc2CN(C)CCN)cc1` [MS023] the “interaction between GFP-SART3 and endogenous fibrillarin” value [7] was “this reduced interaction was not observed” and the “interaction between GFP-SART3 and endogenous coilin” value [8] was “this reduced interaction was not observed”.

With “Biotin-AKGRGMRG[Rme2s]G[Rme2s]G[Rme2s]GHP-Amide” the “binding of coilin GAR peptide to GST-SART3(HAT)” value ([10]; biotinylated coilin GAR peptides, mild buffer (300 mM NaCl)) was “strong interaction”.

With “GGRGRGGGFRGRGRGGGG-Biotin [unmethylated]” the “pull-down of GST-SART3(HAT) by fibrillarin GAR peptide” value ([10]; biotinylated fibrillarin GAR peptides, streptavidin beads, mild buffer (150 mM NaCl)) was “only the SDMA-modified peptide pulled down GST-SART3(HAT)”.
